Experimental data as given in ChEMBL document CHEMBL1124058, “8-Aryl-and 8-cycloalkyl-1,3-dipropylxanthines: further potent and selective antagonists for A1-adenosine receptors” (J Med Chem, 1988).

Key:
[1] = target: T1, Adenosine receptor A1 (Rattus norvegicus) (UniProt P25099); assay: Antagonistic activity on N6-([3H]-phenylisopropyl)adenosine binding to rat brain membrane (Adenosine A1 receptor); type: tissue-based
T1 sequence (whole entry): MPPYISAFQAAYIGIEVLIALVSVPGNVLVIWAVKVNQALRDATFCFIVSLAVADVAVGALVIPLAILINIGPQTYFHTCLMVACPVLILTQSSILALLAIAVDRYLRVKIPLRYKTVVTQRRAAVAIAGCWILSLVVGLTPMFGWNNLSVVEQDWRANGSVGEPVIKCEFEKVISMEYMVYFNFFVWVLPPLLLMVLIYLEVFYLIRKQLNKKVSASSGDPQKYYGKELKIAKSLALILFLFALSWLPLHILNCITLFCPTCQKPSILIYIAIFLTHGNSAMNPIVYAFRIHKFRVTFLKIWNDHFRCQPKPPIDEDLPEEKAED

[2] = Solubility in water at PH 7.4 in the presence of Tris.HCl buffer; type: physicochemical
Procedure, shortened: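 Aqueous solubility measured in Tris-HCl buffer, pH 7.4.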

Adenosine A2 receptor = Adenosine A2 receptor (Homo sapiens, UniProt P29275+P29274); assay: Inhibition of 5'-(N-ethylcarbamoyl)adenosine-elicited stimulation of adenylate cyclase in human platelet membranes; type: cell membranes
[3] = target: T1, Adenosine receptor A1 (Rattus norvegicus); assay: Antagonistic activity against N6-([3H]-phenylisopropyl)adenosine binding to rat brain membrane (Adenosine A1 receptor); type: tissue-based
Procedure, shortened: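 Competition binding against 1 nM N6-([3H]phenylisopropyl)adenosine at A1 receptors in rat cerebral cortical membranes. A range of xanthine concentrations was tested in triplicate in at least two separate experiments. Values are means with 95% confidence limits.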

[4] = target: Adenosine A2 receptor (Cavia porcellus); assay: Inhibition of stimulation of adenylate cyclase in guinea pig brain slices at A2 receptor (2-chloroadenosine-elicited accumulations of cyclic AMP)

Row | Kb [1] [nM] | solubility [2] [µM] | Kb (Adenosine A2 receptor) [nM] | Kb [3] [nM] | IC50 [4] [nM] | SMILES
1 | 6.5 | 5600 | 1200 | – | – | CCCn1c(=O)c2nc(-c3ccc(OCC(N)=O)cc3O)[nH]c2n(CCC)c1=O
2 | 2.5 | – | – | – | – | CCCn1c(=O)c2nc(-c3ccc(O)cc3O)[nH]c2n(CCC)c1=O
3 | – | 74 | 190 | – | – | CCCn1c(=O)c2nc(C3CCCCC3)[nH]c2n(CCC)c1=O
4 | – | 31 | – | – | – | CCCn1c(=O)c2[nH]c(C3CCCC3)nc2n(CCC)c1=O [1,3-DIPROPYL-8-CYCLOPENTYLXANTHINE [DPCPX]]
5 | 38 | – | 240 | – | – | CCCn1c(=O)c2nc(-c3ccc(C(=O)NCC(=O)OC)cc3)[nH]c2n(CCC)c1=O
6 | 2.4 | 710 | 140 | – | – | CCCn1c(=O)c2nc(-c3ccc(OCC(=O)NCCN)cc3O)[nH]c2n(CCC)c1=O
7 | – | 1600 | – | 710 | – | CCCn1c(=O)c2nc[nH]c2n(CCC)c1=O
8 | 39 | – | 2700 | – | – | CCCn1c(=O)c2nc(CC3CCCCC3)[nH]c2n(CCC)c1=O
9 | 10 | – | – | – | – | CCCn1c(=O)c2nc(-c3ccccc3)[nH]c2n(CCC)c1=O
10 | – | 11 | – | – | – | CCCn1c(=O)c2[nH]c(-c3ccc(O)cc3O)nc2n(CCC)c1=O
11 | 37 | 1100 | 2000 | – | – | CCCn1c(=O)c2nc(-c3ccc(OCC(=O)O)cc3O)[nH]c2n(CCC)c1=O
12 | 31 | – | 3800 | – | – | CCCn1c(=O)c2nc(-c3ccc(OCC(=O)OCC)cc3O)[nH]c2n(CCC)c1=O
13 | 100 | – | 2400 | – | – | CCCn1c(=O)c2nc(-c3ccc(OCC(=O)NCCc4c[nH]cn4)cc3O)[nH]c2n(CCC)c1=O
14 | – | – | 1900 | 16 | – | CCCn1c(=O)c2nc(CC3CCCC3)[nH]c2n(CCC)c1=O
15 | 4.6 | 18 | 180 | – | 980 | CCCn1c(=O)c2[nH]c(-c3ccc(OC)cc3O)nc2n(CCC)c1=O
16 | 3.7 | 14 | – | – | – | CCCn1c(=O)c2nc(-c3ccc(OC)cc3)[nH]c2n(CCC)c1=O
17 | – | 18 | – | – | – | CCCn1c(=O)c2[nH]c(-c3ccccc3)nc2n(CCC)c1=O
18 | 16 | – | 4400 | – | – | CCCn1c(=O)c2nc(-c3ccc(OCC(=O)NCCc4ccc(O)cc4)cc3O)[nH]c2n(CCC)c1=O
19 | 620 | – | 6900 | – | – | CCCn1c(=O)c2nc(C3CCNCC3)[nH]c2n(CCC)c1=O
20 | 600 | – | 3600 | – | – | CCCn1c(=O)c2nc(-c3cnccn3)[nH]c2n(CCC)c1=O
21 | 200 | 180 | – | – | – | CCCn1c(=O)c2nc(-c3ccc(C(=O)O)cc3)[nH]c2n(CCC)c1=O
22 | 3.5 | – | – | – | – | CCCn1c(=O)c2nc(-c3ccc(O)cc3)[nH]c2n(CCC)c1=O
23 | – | 5 | – | – | – | CCCn1c(=O)c2[nH]c(-c3ccc(C(N)=O)cc3)nc2n(CCC)c1=O
24 | 12 | – | 54 | – | 72 | CCCn1c(=O)c2nc(-c3ccc(C(N)=O)cc3)[nH]c2n(CCC)c1=O
25 | 8.4 | – | 77 | – | – | CCCn1c(=O)c2nc(-c3ccc(OCC(=O)NCCN(C)C)cc3O)[nH]c2n(CCC)c1=O
